In ChEMBL document CHEMBL3425469, “Discovery of imidazo[2,1-b]thiazole HCV NS4B inhibitors exhibiting synergistic effect with other direct-acting antiviral agents” (J Med Chem, 2015):

Key:
[1] = system: Hepatitis C virus; test: Antiviral activity against Hepatitis C virus genotype 1b Con 1 infected in human HuH7 cells at 40 nM after 72 hrs by luciferase assay in presence of 15 uM clemizole; format: functional, Hepacivirus hominis, Huh-7
Summary of the method: (§1)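 Huh-7 cells stably carrying a GT1b Con1 bicistronic luciferase replicon, seeded at 8000 cells/well. The test compound and the partner DAA are dosed orthogonally at various concentrations, final 0.5% DMSO, then incubated 72 h at 37°C. Bright-Glo luciferase read-out gives replicon inhibition as % of untreated control. Cytotoxicity is checked in parallel by CellTiter-Fluor. CI and DRI are derived by the Chou–Talalay median-effect method.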

[2] = system: Hepatitis C virus; test: Antiviral activity against Hepatitis C virus genotype 1b Con 1 infected in human HuH7 cells at 5 nM after 72 hrs by luciferase assay in presence of 3 nM simeprevir; format: functional, Hepacivirus hominis, Huh-7; summary of the method: as §1
[3] = system: Hepatitis C virus; test: Antiviral activity against Hepatitis C virus genotype 1b harboring F98C mutation transfected in human HuH7 cells after 72 hrs by luciferase assay; format: functional, cell-based, Hepacivirus hominis; conditions: Huh-7, 72 h
Summary of the method: (§2)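 Huh-7 cells were transiently electroporated with genotype 1b replicon RNA carrying the specified mutation and plated at 10000 cells/well. Compounds were added at 0.5% DMSO final for 72 h at 37°C. Read-out was Bright-Glo luciferase. EC50 is the mean of two independent runs within 2-fold of each other. A reference drug EC50 was measured alongside each mutant replicon to validate it.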

[4] = system: Hepatitis C virus; test: Antiviral activity against Hepatitis C virus genotype 1b Con 1 infected in human HuH7 cells at 10 nM after 72 hrs by luciferase assay in presence of 120 nM sofobuvir; format: functional, Hepacivirus hominis, Huh-7
Summary of the method: (§3)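 Stable Con1 GT1b bicistronic luciferase replicon in Huh-7 cells, 8000 cells/well. Test compound and a marketed DAA or clemizole added alone or together at varied concentrations, 0.5% DMSO final. 72 h at 37°C, then luciferase read with Bright-Glo. Inhibition expressed as % of untreated control, with cytotoxicity run in parallel. CI and DRI derived by the Chou–Talalay median-effect method.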

[5] = system: Hepatitis C virus; test: Antiviral activity against Hepatitis C virus genotype 1b Con 1 infected in human HuH7 cells at 2.5 nM after 72 hrs by luciferase assay in presence of 10 uM clemizole; format: functional, Hepacivirus hominis, Huh-7; summary of the method: as §3
[6] = system: Hepatitis C virus; test: Antiviral activity against Hepatitis C virus genotype 1b Con 1 infected in human HuH7 cells at 160 nM after 72 hrs by luciferase assay in presence of 7.5 uM clemizole; format: functional, Hepacivirus hominis, Huh-7; summary of the method: as §3
[7] = system: Hepatitis C virus; test: Antiviral activity against Hepatitis C virus genotype 1b Con 1 infected in human HuH7 cells at 40 nM after 72 hrs by luciferase assay in presence of 5 uM clemizole; format: functional, Hepacivirus hominis, Huh-7; summary of the method: as §1
[8] = system: Hepatitis C virus; test: Antiviral activity against Hepatitis C virus genotype 1b Con 1 infected in human HuH7 cells at 20 nM after 72 hrs by luciferase assay in presence of 60 nM sofobuvir; format: functional, Hepacivirus hominis, Huh-7; summary of the method: as §1
[9] = system: Hepatitis C virus; test: Antiviral activity against Hepatitis C virus genotype 1b Con 1 infected in human HuH7 cells at 80 nM after 72 hrs by luciferase assay in presence of 6 nM simeprevir; format: functional, Hepacivirus hominis, Huh-7; summary of the method: as §1
[10] = system: Hepatitis C virus; test: Antiviral activity against Hepatitis C virus genotype 1b Con 1 infected in human HuH7 cells at 160 nM after 72 hrs by luciferase assay in presence of 10 uM clemizole; format: functional, Hepacivirus hominis, Huh-7; summary of the method: as §3
[11] = system: Hepatitis C virus; test: Antiviral activity against Hepatitis C virus genotype 1b harboring H3R NS4B mutation transfected in human HuH7 cells after 72 hrs by luciferase assay; format: functional, cell-based, Hepacivirus hominis; conditions: Huh-7, 72 h; summary of the method: as §2
[12] = system: Hepatitis C virus; test: Antiviral activity against Hepatitis C virus genotype 1b Con 1 infected in human HuH7 cells at 2.5 nM after 72 hrs by luciferase assay in presence of 0.08 nM daclatasvir; format: functional, Hepacivirus hominis, Huh-7; summary of the method: as §3
[13] = system: Hepatitis C virus; test: Antiviral activity against Hepatitis C virus genotype 1b Con 1 infected in human HuH7 cells at 160 nM after 72 hrs by luciferase assay in presence of 0.02 nM daclatasvir; format: functional, Hepacivirus hominis, Huh-7; summary of the method: as §3
[14] = system: Hepatitis C virus; test: Antiviral activity against Hepatitis C virus genotype 1b Con 1 infected in human HuH7 cells at 40 nM after 72 hrs by luciferase assay in presence of 12 nM simeprevir; format: functional, Hepacivirus hominis, Huh-7; summary of the method: as §1
[15] = system: Hepatitis C virus; test: Antiviral activity against Hepatitis C virus genotype 1b Con 1 infected in human HuH7 cells at 5 nM after 72 hrs by luciferase assay in presence of 7.5 uM clemizole; format: functional, Hepacivirus hominis, Huh-7; summary of the method: as §1
[16] = system: Hepatitis C virus; test: Antiviral activity against Hepatitis C virus genotype 1b Con 1 infected in human HuH7 cells at 20 nM after 72 hrs by luciferase assay in presence of 20 uM clemizole; format: functional, Hepacivirus hominis, Huh-7; summary of the method: as §1
[17] = system: Hepatitis C virus; test: Antiviral activity against Hepatitis C virus genotype 1b Con 1 infected in human HuH7 cells at 40 nM after 72 hrs by luciferase assay in presence of 12.5 uM clemizole; format: functional, Hepacivirus hominis, Huh-7; summary of the method: as §1
[18] = system: Hepatitis C virus; test: Antiviral activity against Hepatitis C virus genotype 1b Con 1 infected in human HuH7 cells at 2.5 nM after 72 hrs by luciferase assay in presence of 5 uM clemizole; format: functional, Hepacivirus hominis, Huh-7; summary of the method: as §3
[19] = system: Hepatitis C virus; test: Antiviral activity against Hepatitis C virus genotype 1b harboring H94R mutation transfected in human HuH7 cells after 72 hrs by luciferase assay; format: functional, cell-based, Hepacivirus hominis; conditions: Huh-7, 72 h; summary of the method: as §2
[20] = system: Hepatitis C virus; test: Antiviral activity against Hepatitis C virus genotype 1b Con 1 infected in human HuH7 cells at 2.5 nM after 72 hrs by luciferase assay in presence of 240 nM sofobuvir; format: functional, Hepacivirus hominis, Huh-7; summary of the method: as §3
[21] = system: Hepatitis C virus; test: Antiviral activity against Hepatitis C virus genotype 1b Con 1 infected in human HuH7 cells at 10 nM after 72 hrs by luciferase assay in presence of 7.5 uM clemizole; format: functional, Hepacivirus hominis, Huh-7; summary of the method: as §3
[22] = system: Hepatitis C virus; test: Antiviral activity against Hepatitis C virus genotype 1b Con 1 infected in human HuH7 cells at 40 nM after 72 hrs by luciferase assay in presence of 240 nM sofobuvir; format: functional, Hepacivirus hominis, Huh-7; summary of the method: as §1
[23] = Cytotoxicity against human HuH7 cells assessed as cell proliferation by cell titer assay; format: cell-based, Huh-7
Summary of the method: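 Huh-7 cells carrying GT1b Con1 bicistronic replicon seeded at 8000 cells/well; compound added at 0.5% DMSO final, 37°C for 72 h. Proliferation read with CellTiter-Fluor reagent per manufacturer; CC50 fitted from concentration-response, average of at least two independent determinations.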

[24] = system: Hepatitis C virus; test: Antiviral activity against Hepatitis C virus genotype 1b Con 1 infected in human HuH7 cells at 160 nM after 72 hrs by luciferase assay in presence of 15 uM clemizole; format: functional, Hepacivirus hominis, Huh-7; summary of the method: as §3
[25] = system: Hepatitis C virus; test: Antiviral activity against Hepatitis C virus genotype 1b Con 1 infected in human HuH7 cells at 160 nM after 72 hrs by luciferase assay in presence of 0.08 nM daclatasvir; format: functional, Hepacivirus hominis, Huh-7; summary of the method: as §3
[26] = system: Hepatitis C virus; test: Antiviral activity against Hepatitis C virus genotype 1b Con 1 infected in human HuH7 cells at 5 nM after 72 hrs by luciferase assay in presence of 120 nM sofobuvir; format: functional, Hepacivirus hominis, Huh-7; summary of the method: as §1
[27] = system: Hepatitis C virus; test: Antiviral activity against Hepatitis C virus genotype 1b Con 1 infected in human HuH7 cells at 80 nM after 72 hrs by luciferase assay in presence of 3 nM simeprevir; format: functional, Hepacivirus hominis, Huh-7; summary of the method: as §1
[28] = system: Hepatitis C virus; test: Antiviral activity against Hepatitis C virus genotype 1b Con 1 infected in human HuH7 cells at 20 nM after 72 hrs by luciferase assay in presence of 17.5 uM clemizole; format: functional, Hepacivirus hominis, Huh-7; summary of the method: as §1
[29] = system: Hepatitis C virus; test: Antiviral activity against Hepatitis C virus genotype 1b Con 1 infected in human HuH7 cells at 80 nM after 72 hrs by luciferase assay in presence of 0.16 nM daclatasvir; format: functional, Hepacivirus hominis, Huh-7; summary of the method: as §1
[30] = system: Hepatitis C virus; test: Antiviral activity against Hepatitis C virus genotype 1b harboring A156T NS3/4A mutation transfected in human HuH7 cells after 72 hrs by luciferase assay; format: functional, cell-based, Hepacivirus hominis; conditions: Huh-7, 72 h; summary of the method: as §2

`O=C(c1nc2scc(C3CC3)n2c1Cl)N1CCN(C2CCCC2)C(=O)C1` showed a CI [1] of 0.94, a CI [2] of 1.22 and an EC50 [3] of 27.1 µM. For the same compound, the CI [4] was 0.7, the CI [5] was 0.87 and the CI [6] was 1.17. For the same compound, the CI [7] was 1.03, the CI [8] was 0.78 and the CI [9] was 0.37. The CI [10] was 1.09, the EC50 [11] was 1.1 µM and the CI [12] was 0.66. For the same compound, the CI [13] was 0.5, the CI [14] was 0.62 and the CI [15] was 0.6. It also gave a CI [16] of 1.03, a CI [17] of 0.76 and a CI [18] of 1.22. For the same compound, the EC50 [19] was 3.98 µM, the CI [20] was 0.83 and the CI [21] was 0.54. For the same compound, the CI [22] was 0.41, the CC50 [23] was over 10 µM and the CI [24] was 1.45. It also gave a CI [25] of 0.42, a CI [26] of 0.82 and a CI [27] of 0.62. For the same compound, the CI [28] was 1.18, the CI [29] was 0.73 and the EC50 [30] was 0.004 µM.
